Measurements gathered from unrelated publications.
Target: Serine/threonine-protein kinase SIK3 (SIK3, Homo sapiens, UniProt Q9Y2K2)

Compound | read-out | technique | tested at | remaining binding [%]
F[C@@H]1CCN(c2nccc(-c3cnn4ncccc34)n2)C1 | binding |  | 1 µM | 74
O=C(NCC1CCOCC1)c1n[nH]cc1NC(=O)c1c(F)cccc1F | binding | competition with immobilised ligand | 1 µM | 88
CCS(=O)(=O)c1cc2cc(C[C@](O)(CC(C)(C)c3ccc(F)cc3C(N)=O)C(F)(F)F)[nH]c2cn1 | cell-free assay | competition with immobilised ligand | 1 µM | 85
COc1ncc2cc3ccccc3nc2c1C#N | cell-free assay | competition with immobilised ligand | 5 µM | 88
COc1cnc(Nc2cccc(S(N)(=O)=O)c2)nc1N1CCN(c2ccccc2)CC1 | binding | competition with immobilised ligand | 1 µM | 84
O=C(c1ccc(Nc2ncc(Cl)c(-c3ccc(Cl)s3)n2)cc1)N1CCC(N2CCCC2)CC1 | binding | competition with immobilised ligand | 1 µM | 84
O=C(Nc1ccc(Oc2ccc(F)cc2)cc1)N1CCc2ncccc2[C@H]1c1ccc(F)cc1 | cell-free assay | competition with immobilised ligand | 1 µM | 100
O=C(NCCCN1CCOCC1)c1ccc(Nc2ncc(Cl)c(-c3ccc(Cl)s3)n2)cc1 | binding | competition with immobilised ligand | 1 µM | 97
CCN1CCN(Cc2ccc(C(=O)Nc3ccc(C)c(Oc4ccc5c(c4)CC(=O)N5)c3)cc2C(F)(F)F)CC1 | binding | competition with immobilised ligand | 1 µM | 100
CN(C)CC#Cc1ccc(OCCCc2sc(N3CCc4cccc(C(=O)Nc5nc6ccccc6s5)c4C3)nc2C(=O)O)c(F)c1 | cell-free assay | competition with immobilised ligand | 1 µM | 77
CN(C)c1nccc(-c2cnn3ncccc23)n1 | binding |  | 1 µM | 99
Nc1ncc2c(n1)-c1c([nH]c3ccc(C#CC4CC4)cc13)CCCC2 | binding | competition with immobilised ligand | 1 µM | 100
N[C@@H]1CCN(c2nccc(-c3cnn4ncccc34)n2)C1 | binding |  | 1 µM | 100
CCCCN(CCCC)C(=O)CN1C[C@H](c2cc(OC)c3c(c2)OCO3)[C@@H](C(=O)O)[C@@H]1CC(C)(C)CCC | cell-free assay | competition with immobilised ligand | 1 µM | 60.5
CN(CCCC(F)(F)F)c1nccc(-c2cnn3ncccc23)n1 | binding |  | 1 µM | 100
O=C(NCCCN1CCOCC1)c1ccc(Nc2nccc(-c3cc4ccccc4s3)n2)cc1 | binding | competition with immobilised ligand | 1 µM | 95
O=C(O)[C@H]1[C@H](Cn2nnc3ccccc3c2=O)CC[C@@H]1C(=O)c1ccc(OCCC2CCOCC2)cc1 | cell-free assay | competition with immobilised ligand | 1 µM | 61
C[C@@H]1CCN(c2nccc(-c3cnn4ncccc34)n2)C1 | binding |  | 1 µM | 31
CCC(=O)N[C@@H]1CC[C@H](C(=O)N(C)c2ccc(-c3nc4ccccc4o3)cc2)C1 | cell-free assay | competition with immobilised ligand | 1 µM | 100
CN(c1nccc(-c2cnn3ncccc23)n1)C1CC1 | binding |  | 1 µM | 100
